Assay results as given in the RNAGym collection of RNA variant scans (doi:10.1002/anie.201605470).

B1: Osa-1-4 twister ribozyme (parent)
chain: CCGCCUAACACUGCCAAUGCCGGUCCCAAGCCCGGAUAAAAGUGGAGGGGGCGG

Variants of: B1
Test: self-cleavage, relative activity (ratio to wild type); higher = more cleavage; co-transcriptional
How it was run: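 The 48 positions downstream of the cleavage site in a 54-nucleotide Oryza sativa twister ribozyme template were synthesised at 97 % wild-type base and 1 % of each other base. The template was transcribed in vitro at 37 °C for 2 h, with self-cleavage allowed during transcription. Reads with or without upstream sequence after deep sequencing marked cleavage status, and relative activity is fraction cleaved normalised to wild type.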

Variant	self-cleavage
A41U C52A	1.02
A41U C52G	1.05
A41U C52U	1.04
G42A U24C	0.06
G42A U24A	0.05
G42A U24G	0.03
A41G U37A	0.86
A41G U37G	0.87
A41G U37C	0.59
A41U U24C	0.27
A41U U24A	0.22
A41U U24G	0.02
A41G G42C	0.37
A41G G42U	0.44
A41G G42A	0.72
A41G C25A	0.07
A41G C25U	0.16
A41G C25G	0.06
A41G C21U	0.75
A41G C21G	0.13
A41G C21A	0.22
A41U C33A	0.14
A41U C33G	0.1
A41U C33U	0.81

Variant	self-cleavage
A41G C31A	0.04
A41G C31U	0.17
A41G C31G	0.11
G42C G47C	0.06
G42C G47U	0.06
G42C G47A	0.06
A41G G13A	0.06
A41G G13U	0.04
A41G G13C	0.03
G42C G49A	0.06
G42C G49C	0.07
G42C G49U	0.05
A41G G19U	0.09
A41G G19A	0.17
A41G G19C	0.08
A41U G35C	0.77
A41U G35U	0.87
A41U G35A	0.83
G42A G47A	0.08
G42A G47U	0.07
G42A G47C	0.07
A41G C15A	0.18
A41G C15G	0.28
A41G C15U	0.22

Variant	self-cleavage
A41U G50U	1.03
A41U G50C	0.99
A41U G50A	0.6
A41C G49U	0.12
A41C G49C	0.08
A41C G51A	0.28
A41C G51U	0.16
A41C G51C	0.07
A41U C15G	0.64
A41U C15A	0.26
A41U C15U	0.56
A41U C32U	0.17
A41U C32G	0.18
A41U C32A	0.1
A41U G44A	0.88
A41U G44C	0.98
A41U G44U	0.87
G42C G50A	0.14
G42C G50U	0.32
G42C G50C	0.15
A41U U37G	1.02
A41U U37A	0.98
A41U U37C	1.03
A41G U24G	0.04

Variant	self-cleavage
A41G U24A	0.07
A41G U24C	0.07
G42A G49C	0.07
G42A G49A	0.07
G42A G49U	0.06
A41U G49U	0.13
A41U G49C	0.07
A41U G49A	0.14
A41G C52A	0.84
A41G C52G	0.84
A41G C52U	0.88
A41G U43G	0.16
A41G U43A	0.21
A41G U43C	0.13
A41U G30U	0.04
A41U G30C	0.04
A41U G30A	0.06
G42C U18A	0.23
A41G	0.84
A41U	1.02
A41U G51C	0.1
A41U G51U	0.26
A41U G51A	0.59
A41G A8G	0.19

Variant	self-cleavage
A41G A8U	0.1
A41G A8C	0.09
G42A G48C	0.06
G42A G48U	0.05
G42A G48A	0.06
A41C U18A	0.92
A41C U18G	0.85
A41C U18C	0.8
A41G G30C	0.05
A41G G30A	0.05
A41G G30U	0.05
A41U C9U	0.78
A41U C9G	0.79
A41U C9A	0.42
G42C G53A	0.14
G42C G53C	0.07
G42C G53U	0.08
A41U C31A	0.04
A41U C31U	0.94
A41U C31G	0.13
G42C G54U	0.43
G42C G54A	0.26
G42C G54C	0.3
A41G G49C	0.06

Variant	self-cleavage
A41G G49A	0.08
A41G G49U	0.07
A41C G54C	0.85
A41C G54U	0.89
A41C G54A	0.92
G42A G44U	0.31
G42A G44C	0.57
G42A G44A	0.5
A41U C26A	0.06
A41U C26G	0.11
A41U C26U	0.93
A41U G54U	0.99
A41U G54C	0.93
A41U G54A	0.98
A41U G19U	0.35
A41U G19A	0.94
A41U G19C	0.24
A41U G53U	0.36
A41U G53A	0.89
A41U G53C	0.11
G42C G44C	0.19
G42C G44U	0.11
G42C G44A	0.24
G42C U12A	0.09

Variant	self-cleavage
G42C U12C	0.08
G42C U12G	0.06
G42A U37G	0.89
G42A U37A	0.51
G42A U37C	0.88
G42A G45C	0.05
G42A G45A	0.08
G42A G45U	0.05
A41U U12A	1.05
A41U U12C	0.91
A41U U12G	0.69
G42C G45U	0.05
G42C G45C	0.06
G42C G45A	0.06
G42A G53A	0.58
G42A G53U	0.19
G42A G53C	0.1
A41U G23U	0.09
A41U G23C	0.08
A41U G23A	0.62
A41G G54C	0.8
A41G G54U	0.82
A41G G54A	0.81
